High-throughput results deposited in PubChem by several laboratories.
Only some compounds are listed: those with a hit (about 2.1% of all), similar ones and a draw of the others.
FXIa inh 1536: blocks human coagulation factor XIa protease activity; P03951; purified FXIa, Boc-Glu-Ala-Arg-AMC fluorogenic substrate; inhibition, % at 5 µM; actives 0.14% (n = 220,000); AID 798;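 active means inhibition of at least 40%; inactive means inhibition below 40%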;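 further: fluorescence of freed AMC excited at 355 nm; 0% = enzyme without compound and 100% = no enzyme blank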
KLK5 inh: blocks human kallikrein 5 protease activity. Q9Y337. recombinant hK5, fluorogenic AMC substrate cleavage. inhibition, % at 5 µM. actives 0.59% (n = 210,000). AID 873;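 active means inhibition of 40% or more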;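 further: 0% = enzyme controls without compound and 100% = no-enzyme blanks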
Target sequence (Q9Y337 67-293 limits assumed): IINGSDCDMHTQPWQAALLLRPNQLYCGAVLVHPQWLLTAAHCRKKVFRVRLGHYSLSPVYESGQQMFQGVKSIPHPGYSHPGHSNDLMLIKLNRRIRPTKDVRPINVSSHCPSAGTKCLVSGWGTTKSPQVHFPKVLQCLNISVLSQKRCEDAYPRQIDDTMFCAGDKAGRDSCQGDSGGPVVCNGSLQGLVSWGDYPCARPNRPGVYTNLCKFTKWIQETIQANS
EP2 modulator: EP2 receptor (human) modulation; EP2-expressing cells, cAMP HTRF FRET, PGE2 co-stimulation; induction, % at 25 µM; actives 0.83% (n = 260,000); AID 940;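 active means compounds whose cAMP rise, as percent of the full-agonist control response, exceeds 60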;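 further: rat C6 glioma line stably carrying human EP2 under a CMV promoter; the protocol text gives 20 µM as final concentration; 100% = response of wells given 1 µM PGE2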
Thrombin inh: blocks human thrombin protease activity; alpha-thrombin, Boc-VPR-AMC fluorogenic substrate cleavage; inhibition, % at 5 µM; AID 1046; actives 0.26% (n = 220,000); P00734;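 active means inhibition at or above 40%; inactive means inhibition below 40%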;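 further: 0% = enzyme with no compound and 100% = wells without enzyme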
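Test system: human alpha-thrombin; medium: pH 7.5 Tris-saline with Tween 20; times: reaction at room temperature; signal: AMC fluorescence at 355 nm excitation and 460 nm emission; also added: Boc-VPR-AMC substrate, 15 µM final; dosing: one concentration per compound, 5 µM, with 0.2% DMSO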
PGE2 EP2 inh: EP2 receptor (human) inhibition; inhibition, % at 25 µM; AID 1422; P43116; actives 0.52% (n = 260,000); C6 glioma cells expressing human EP2, cAMP TR-FRET; cells stimulated with saturating PGE2;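 active means percent inhibition above 40 after rounding to a whole number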;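 further: rat C6 glioma host cells with rolipram phosphodiesterase inhibitor present; the protocol text gives 20 µM as final concentration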
FXIIa inh 1536: blocks human coagulation factor XIIa protease activity | purified FXIIa, Boc-QGR-AMC fluorogenic substrate, 2 h | actives 0.3% (n = 220,000) | inhibition, % at 5 µM | P00748; in the data active means inhibition above about 40%;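 further: 0% = enzyme with no compound and 100% = blank without enzyme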
EP2 confirm: EP2 receptor cAMP induction, counter-screens negative; shares compounds with EP2 modulator; C6 glioma EP2 cells, cAMP HTRF induction; plus low (about EC15) PGE2 agonist; calls only at 20 µM (by protocol); actives 47% (n = 1,300);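 active means cAMP induction above 50% in the main assay while under 30% in all four parallel counter assays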;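 further: rat C6 glioma cells stably expressing human EP2 receptor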
Numbers without * were called inactive; i = inactive; / = not tested or not shown; + = active, no number.

SMILES	FXIa inh 1536	KLK5 inh	EP2 modulator	Thrombin inh	PGE2 EP2 inh	FXIIa inh 1536	EP2 confirm
CCCCc1nc2sc3c(SCCN(C)C)ncnc3c2c2c1CCC2	-21	20	0	-9	18	1	/
O=C(O)c1cc(-c2ccc3c(c2)OCO3)nc2ccccc12	9	-6	5	2	17	15	/
Cn1cccc1C(C(=O)NC1CCCCC1)N(C(=O)Cc1cccs1)c1ccccc1 (stereo unspecified)	/	/	12	/	10	/	/
CCCC(=O)Nc1ccccc1Sc1ncnc2scc(-c3ccccc3)c12	7	-14	68*	4	6	18	i
O=C(O)c1cc(-c2ccccc2)nc2nc(N3CCCCC3)sc12	-7	-27	10	-3	7	-12	/
CC(C)NC(=O)NC(=O)CSc1nnc(COc2ccccc2F)n1C(C)C1CC2CCC1C2 (stereo unspecified)	2	-7	57	0	6	16	i
CCOc1ccc(Cl)cc1S(=O)(=O)n1cnc2cc(C)c(C)cc21	2	-10	70*	-5	5	8	+
O=c1[nH]c(=S)c2c(n1-c1ccccc1)CCC2	-1	-2	82*	-3	33	-5	i
COC(=O)Cn1cc(CN2CCC(O)(c3ccc(F)cc3)CC2)c2ccccc21	/	/	-41	/	14	/	/
Cc1oc2c(c1C(=O)O)C(=O)c1ccccc1C2=O	-1	-3	-41	0	14	8	/
Cc1ccc(-n2c(=S)[nH]c3c(oc4ccccc43)c2=O)cc1	11	-1	74*	-1	14	12	i
Cc1ccc(C2(C(=O)N3CCC4(CC3)NC(=O)c3ccccc3N4)CC2)cc1	/	/	4	/	8	/	/
Cc1oc(-c2ccccc2)cc1C(=O)Nc1cccc(/C=C/C(=O)O)c1	4	8	92*	-1	9	8	+
CC1=CC2C(CC1=O)C(C)=CCC2C(C)C (stereo unspecified)	/	/	55	/	2	/	+
COc1ccc(NC(=O)CSc2nc3cc(OC)ccc3cc2C#N)c(OC)c1	/	/	-31	/	4	/	/
CCOC(=O)c1cc2occc2n1Cc1c(F)cccc1Cl	-6	-3	44	-8	19	4	/
Cn1ccnc1C1(O)CC2CCC(C1)N2S(=O)(=O)c1ccc(F)cc1 (stereo unspecified)	/	/	-88	/	/	/	/
CCn1c(=NC(=O)c2ccc(S(=O)(=O)N3CCOCC3)cc2)sc2cccc(OC)c21	1	-4	68*	1	15	12	i
COc1ccc(OC)c(C(=O)c2coc3ccc(OCC(=O)O)cc23)c1	1	0	65*	0	14	11	i
COc1ccc(C(=O)N2c3ccccc3C=CC2C#N)cc1 (stereo unspecified)	-3	-11	14	-14	5	13	/
CC1(C)Cc2nc3nc(SCC(=O)Nc4ccccc4)nc(N)c3cc2CO1	-2	/	71*	-6	6	8	+
CCOC(=O)C1=C(N)OC2=C(C(=O)CC(C)(C)C2)C1c1ccc(F)cc1 (stereo unspecified)	/	/	14	/	12	/	/
C=CCn1c(=O)c(C(=O)NCCc2ccccc2)c(O)c2ccccc21	4	3	67*	5	8	15	i
Cc1nn(CC(=O)OC(C)C)c(=O)c2cc3occc3n12	/	/	-30	/	6	/	/
CCCCn1c(-c2csc(CCC)c2)n[nH]c1=S	-1	2	59	-3	15	12	i
SMILES	FXIa inh 1536	KLK5 inh	EP2 modulator	Thrombin inh	PGE2 EP2 inh	FXIIa inh 1536	EP2 confirm
Cc1cc2cc3c(cc2nc1SCCN(C)C)OCCO3	/	/	-46	/	9	/	/
COCCCNC(=S)N(Cc1cc2cc(OC)ccc2[nH]c1=O)CC1CCCO1 (stereo unspecified)	/	/	12	/	4	/	/
CCn1c(=O)n(CC(=O)NCc2cccc(F)c2)c2cccnc21	/	/	-13	/	12	/	/
Cc1cccc(-n2c(=S)[nH]c3c(oc4ccccc43)c2=O)c1	11	18	71*	11	13	11	i
COc1cc2c(cc1OC)-c1cc(NC3CCCC3)nc(=O)n1CC2	0	0	-18	-2	8	9	/
N#Cc1sc2nc(N3CCCCC3)c3c(c2c1N)CCCC3	-6	-27	73*	-4	17	2	+
O=C(CCc1nc2ccccc2[nH]c1=O)OCC(=O)c1ccc(Cl)c(Cl)c1	/	/	3	/	10	/	/
